ChEMBL document CHEMBL3352780, “Discovery of Sulfonamidebenzamides as Selective Apoptotic CHOP Pathway Activators of the Unfolded Protein Response” (ACS Med Chem Lett, 2014)
Each block holds one molecule with its values, some of them ahead of it. Activity calls are given as the source filed them.

What was measured:
MEF [1] = assay: Antiproliferative activity against wild-type MEF cells after 16 hrs by luminescence assay; type: functional, cell-based; details: Mus musculus
Method in brief: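 Wild-type murine embryonic fibroblasts, run alongside a Chop-knockout MEF line, exposed to compound in dose-response for 16 h. Proliferation read by ATP-based luminescence. EC50 reported in μM ± SEM.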

MEF [2] = assay: Antiproliferative activity against CHOP-knock out MEF cells after 16 hrs by luminescence assay; type: functional, cell-based; details: Mus musculus
Method in brief: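 Wildtype and Chop-knockout murine embryonic fibroblasts given test agent in dose-response for 16 h. Proliferation read by an ATP-based luminescent assay. Chop-null cells tested up to 20 μM; four independent experiments, triplicate samples.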

[3] = Antiproliferative activity against human UM-SCC-23 cells after 24 hrs; type: functional, UMSCC23
Method in brief: (§1)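 Oral squamous cell carcinoma panel cells treated with increasing concentrations of test agent for 24 h in dose-response proliferation assays.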

[4] = Antiproliferative activity against human HN12 cells after 24 hrs; type: functional; method in brief: as §1
[5] = Antiproliferative activity against human HN30 cells after 24 hrs; type: functional; method in brief: as §1
A253 = assay: Antiproliferative activity against human A253 cells after 24 hrs; type: functional, cell-based; method in brief: as §1
H460/T800 = assay: Antiproliferative activity against human H460/T800 cells after 24 hrs; type: functional, cell-based
HN6 = assay: Antiproliferative activity against human HN6 cells after 24 hrs; type: functional, cell-based; method in brief: as §1
UMSCC23 [6] = assay: Induction of CHOP mRNA expression in human UM-SCC-23 cells at 0.04 to 20 uM after 6 hrs by qRT-PCR analysis; type: functional, cell-based
Method in brief: (§2)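 UMSCC23 cells treated in dose-response for 6 h, then lysed. UPR and CHOP target gene transcripts measured by qRT-PCR, with tunicamycin as ER-stress positive control.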

UMSCC23 [7] = assay: Induction of XBP1 mRNA expression in human UM-SCC-23 cells at 0.04 to 20 uM after 6 hrs by qRT-PCR analysis; type: functional, cell-based; method in brief: as §2
UMSCC23 [8] = assay: Induction of GADD34 mRNA expression in human UM-SCC-23 cells at 0.04 to 20 uM after 6 hrs by qRT-PCR analysis; type: functional, cell-based; method in brief: as §2
UMSCC23 [9] = assay: Induction of ERCC1 mRNA expression in human UM-SCC-23 cells at 0.04 to 20 uM after 6 hrs by qRT-PCR analysis; type: functional, cell-based; method in brief: as §2
UMSCC23 [10] = assay: Induction of CHOP mRNA expression in human UM-SCC-23 cells at 20 uM after 6 hrs by qRT-PCR analysis; type: functional, cell-based; method in brief: as §2
UMSCC23 [11] = assay: Induction of XBP1 mRNA expression in human UM-SCC-23 cells at 20 uM after 6 hrs by qRT-PCR analysis; type: functional, cell-based; method in brief: as §2
[12] = Aqueous solubility of the compound in PBS buffer by UV-spectrophotometry; type: physicochemical
Method in brief: (§3)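 Solubility measured in PBS and pION buffer across a biologically relevant pH range.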

[13] = Aqueous solubility of the compound in pION buffer by UV-spectrophotometry; type: physicochemical; method in brief: as §3
[14] = Permeability of the compound at pH 5 to 7.4 by PAMPA; type: ADME
Method in brief: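 PAMPA model of passive transcellular permeability, donor compartment at pH 5.0, 6.2 and 7.4. Compound concentration in the compartments determined by UV spectroscopy.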

Plasma [15] = assay: Plasma protein binding in human plasma after 4 hrs by LC/MS/MS method; type: ADME, cell-free
[16] = Plasma protein binding in mouse plasma after 4 hrs by LC/MS/MS method; type: ADME, cell-free; details: read-out: PPB (converted)
[17] = Stability in human plasma assessed as compound remaining after 180 mins by LC/MS/MS method; type: ADME, cell-free; details: read-out: Stability
Plasma [18] = assay: Stability in mouse plasma assessed as compound remaining after 180 mins by LC/MS/MS method; type: ADME, cell-free; details: 3 h
Liver microsome = assay: Metabolic stability in human liver microsomes after 60 mins by LC/MS/MS method; type: ADME; details: 1 h
Liver = assay: Metabolic stability in mouse liver microsomes after 60 mins by LC/MS/MS method; type: ADME; details: 1 h
[19] = target: Sodium-dependent dopamine transporter (Homo sapiens) (UniProt Q01959); assay: Displacement of [125I] RTI-55 from human recombinant DAT expressed in CHOK1 cells after 3 hrs; type: cell-based; details: CHO-K1, concentration not given here
Method in brief: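 Profiled at 10 μM within a 67-target panel of GPCRs, nuclear receptors, transporters and ion channels. Significant inhibition defined as >50% at a single target.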

[20] = Cytotoxicity against human Fa2N-4 cells assessed as cell viability after 24 hrs by luminescence assay; type: cell-based; details: fa2n-4, 24 h
[21] = Cmax in CD-1 mouse at 30 mg/kg, ip; type: ADME, organism-based; set-up: dose 30 mg/kg, route intraperitoneal; details: in vivo
Method in brief: (§4)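 Male CD-1 mice, single IP dose of 30 mg/kg, 3 mice per group. Plasma concentrations determined at 7 intervals over 8 h.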

[22] = Tmax in CD-1 mouse at 30 mg/kg, ip; type: ADME, organism-based; set-up: dose 30 mg/kg, route intraperitoneal; details: in vivo; method in brief: as §4

Chain of Sodium-dependent dopamine transporter (Homo sapiens) (Q01959 whole entry): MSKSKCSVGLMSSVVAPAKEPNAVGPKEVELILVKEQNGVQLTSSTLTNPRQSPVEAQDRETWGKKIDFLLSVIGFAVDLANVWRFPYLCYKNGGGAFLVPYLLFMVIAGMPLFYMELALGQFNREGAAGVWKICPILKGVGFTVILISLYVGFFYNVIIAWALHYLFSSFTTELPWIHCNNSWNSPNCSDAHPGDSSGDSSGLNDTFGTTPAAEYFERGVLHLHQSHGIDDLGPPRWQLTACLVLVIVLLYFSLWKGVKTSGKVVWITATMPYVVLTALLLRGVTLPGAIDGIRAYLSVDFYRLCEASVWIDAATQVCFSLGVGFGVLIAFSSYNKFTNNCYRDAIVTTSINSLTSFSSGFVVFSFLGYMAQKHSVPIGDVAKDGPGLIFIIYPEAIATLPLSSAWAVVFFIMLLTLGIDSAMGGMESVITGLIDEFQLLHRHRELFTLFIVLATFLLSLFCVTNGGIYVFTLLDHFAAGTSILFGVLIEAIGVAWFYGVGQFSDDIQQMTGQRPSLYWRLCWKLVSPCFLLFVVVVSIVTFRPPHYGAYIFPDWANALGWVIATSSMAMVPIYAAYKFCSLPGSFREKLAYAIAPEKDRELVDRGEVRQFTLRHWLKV

SMILES: CC1CCN(S(=O)(=O)c2ccc(NC(=O)c3ccc([N+](=O)[O-])o3)cc2)CC1
EC50 (MEF [1]): 4.6 µM | EC50 (MEF [2]): 16.3 µM

SMILES: CC1(C)CCN(S(=O)(=O)c2ccc(NC(=O)c3ccc([N+](=O)[O-])o3)cc2)CC1
EC50 (MEF [1]): 3 µM | EC50 (MEF [2]): 9.2 µM

SMILES: CC(C)(C)C1CCN(S(=O)(=O)c2ccc(NC(=O)c3ccc([N+](=O)[O-])o3)cc2)CC1
EC50 (MEF [1]): 1.4 µM | EC50 (MEF [2]): 2.1 µM

SMILES: O=C(Nc1ccc(S(=O)(=O)N2CCC(F)CC2)cc1)c1ccc([N+](=O)[O-])o1
EC50 (MEF [1]): 17.5 µM | EC50 (MEF [2]): > 20 µM

solubility [12]: soluble | solubility [13]: soluble | permeability [14]: permeable | PPB (Plasma [15]): > 99% | fraction unbound at 4 h [16]: 0.16 | remaining at 3 h [17]: 86% | Stability (Plasma [18]): 52% | Stability (Liver microsome): Unstable | Stability (Liver): Unstable | inhibition [19]: 68% | Cmax [21]: 140 nM | Tmax [22]: 10.2 min
SMILES: O=C(Nc1ccc(S(=O)(=O)N2CCC(Cl)CC2)cc1)c1ccc([N+](=O)[O-])o1
EC50 (MEF [1]): 4.8 µM | EC50 (MEF [2]): > 20 µM | Activity [3]: 7.3 µM | Activity [4]: 7.2 µM | Activity [5]: 9 µM | Activity (A253): inactive | Activity (H460/T800): inactive | Activity (HN6): inactive | Activity (UMSCC23 [6]): Active | Activity (UMSCC23 [7]): Active | Activity (UMSCC23 [8]): Active | Activity (UMSCC23 [9]): inactive | Activity (UMSCC23 [10]): inactive | Activity (UMSCC23 [11]): inactive | Activity [20]: 11 µM

SMILES: O=C(Nc1ccc(S(=O)(=O)N2CCCCC2)cc1)c1ccc([N+](=O)[O-])o1
EC50 (MEF [1]): 7.8 µM | EC50 (MEF [2]): > 20 µM
